This is an account of results in PMC2842482 (ACS chemical biology, 2010).

By Ki is commonly meant the dissociation constant of the complex between target and ligand, obtained from inhibition or displacement. A word on the IC50: it is the concentration at which inhibition is half-maximal. Read a high IC50 as weaker potency in that assay. Broadly, the kcat is the maximal rate divided by the concentration of active sites. Broadly, the Km is the substrate concentration at which the rate is half of its maximum. The pKa is the negative logarithm of the acid dissociation constant.

For series [1] the following is noted: aqueous solution; cited from earlier work.
The target of another series is T1, Mn-hArgI (Homo sapiens, UniProt P05089).
T1 sequence (P05089 1-322): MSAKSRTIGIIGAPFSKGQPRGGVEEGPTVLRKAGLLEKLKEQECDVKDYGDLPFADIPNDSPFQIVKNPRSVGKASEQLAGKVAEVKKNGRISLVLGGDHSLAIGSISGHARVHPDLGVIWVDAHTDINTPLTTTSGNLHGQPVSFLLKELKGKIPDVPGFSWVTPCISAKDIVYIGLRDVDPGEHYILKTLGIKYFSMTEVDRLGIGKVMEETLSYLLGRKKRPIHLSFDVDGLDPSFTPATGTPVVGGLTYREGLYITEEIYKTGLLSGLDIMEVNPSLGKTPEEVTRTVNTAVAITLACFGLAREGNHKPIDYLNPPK
Briefly: Inhibition of Mn-hArgI by L-Orn and L-Leu. The series is classed as biochemical.

Another series deals with T2, Co-hArgI (Homo sapiens, UniProt P05089).
T2 sequence (P05089 1-322): T1 sequence (P05089 1-322)
As to the kind of experiment: Inhibition of Co-hArgI by L-Orn and L-Leu. The series is classed as biochemical.

Another series has as its target hArgII. The conditions noted are these: cited from earlier work.
Another series deals with rat Arginase I. The conditions noted are these: rat Arginase I at pH 9.0; cited from earlier work.
The next series has as its system melanoma cell line A375. The conditions noted are these: for IC50: A375 melanoma cells, MTT.
A short description of series [2]: Steady-state kinetics of L-Arg hydrolysis by purified hArgI. The conditions noted are these: for kcat: hydrolysis of L-Arg, 100 mM Hepes buffer; for Fold change KM L-Arg: pH 7.4 vs pH 8.5; for Km: read-out: KM L-Arg. The series is classed as biochemical. The method, boiled down: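 His6-TEV-tagged human ArgI expressed in E. coli BL21 and IMAC-purified. Loaded with 10 mM CoCl2 or MnSO4 (15 min, 50–55 °C), then exchanged into 100 mM HEPES/10% glycerol, pH 7.4. Concentration taken from A280 in 6 M guanidinium. Enzyme-started reactions quenched with 12 N HCl after 30 s. Urea derivatised with DAMO/thiosemicarbazide/Fe3+ (COLDER) by 15 min boiling, read at A530 with L-Arg blanks. At least triplicate; Michaelis–Menten fit.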

Series [3] can be described thus: pH rate dependence of manganese and cobalt arginase. The conditions noted are these: for apparent pKa of kcat vs pH (one-pKa model) / apparent pKa of 1/KM vs pH, lower pKa / apparent pKa of 1/KM vs pH, upper pKa: 37 °C; for apparent pKa of kcat vs pH (one-pKa model): Co-hArgI value tentative; for apparent pKa of 1/KM vs pH, lower pKa / apparent pKa of 1/KM vs pH, upper pKa: bell shaped curve; for ascending limb pKa of kcat/KM vs pH (fit) / descending limb pKa of kcat/KM vs pH (fit): two pKa Henderson-Hasselbach model. The series is classed as biochemical. The method, boiled down:
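Mn- or Co-substituted enzyme assayed at 37 °C, at least in triplicate, in 100 mM buffers: acetate (pH 5–5.5), MES (6–6.5), HEPES (7–7.8), Tris (8–9), Capso (9–10.5). L-Arg ranged 30 µM–80 mM depending on pH. Michaelis–Menten fits gave kcat and KM. kcat/KM versus pH fitted to a Henderson–Hasselbalch form for ascending and descending pKa, with Segel correction. Log kcat and 1/KM plotted versus pH.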

Series [4] in a line: Serum stability in pooled human serum. The series is classed as in vitro ADME. As to conditions: 1 μM enzyme, 37 °C. The method, boiled down: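 Purified His-tagged hArgI (E. coli BL21, IMAC, metal-loaded with 10 mM CoCl2 or MnSO4, 15 min at 50–55 °C) added at 1 µM to pooled human serum at 37 °C. Aliquots taken at time points and tested in triplicate for hydrolysis of 1 mM L-Arg. Rate versus time fitted to a single exponential or a biphasic decay model to give t1/2.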

The nature of series [5]: Thermal denaturation by circular dichroism. The conditions noted are these: 100 mM phosphate buffer, pH 7.4, θ222. The series is classed as physicochemical. The method, boiled down:
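Co-substituted enzyme at 6 µM in 100 mM phosphate, pH 7.4. Molar ellipticity at 222 nm monitored from 25 to 90 °C. Fraction denatured calculated as the ratio to the ellipticity of fully unfolded protein. Data fitted to a modified logistic equation for the transition midpoint.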
For orientation: Circular dichroism is widely used to follow secondary structure.

Series [6] concerns hepatocellular carcinoma cell line, Hep3b. Briefly: In vitro cytotoxicity. The series is classed as cell-based, human.
The nature of series [7]: Kinetics of deactivation in HEPES buffer with added Co^2+. The series is classed as physicochemical. As to conditions: 100 mM HEPES, pH 7.4, 37 °C, in the presence of 500 μM Co^2+.
For series [8] the following is noted: cited from earlier work.
The conditions of series [9]: rat enzyme; cited from earlier work.

Values joined by “and” are separate entries in the source; they are usually repeats but may differ in a detail not shown here. Identical values can stand only once. Like-named read-outs stand apart in the source and are kept apart here.

Regarding `NC(N)=NCCN1CCNCCNCCNCC1.[Zn+2]`, the “apparent pKa of guanidinium deprotonation” value in [1] was 5.9.

`CC(C)C[C@H](N)C(=O)O` [L-Leu, L-Leucine]: the Ki on Mn-hArgI (Ki L-Leu, pH 7.4) is 390 ± 40 µM; at Mn-hArgI (Ki L-Leu, pH 8.5), 640 ± 40 µM; on Co-hArgI (Ki L-Leu, pH 7.4), 480 ± 50 µM; on Co-hArgI (Ki L-Leu, pH 8.5), 1300 µM; on hArgII it was 1000 ± 100 µM. For the same molecule, the figures for the “Fold change Ki L-Leu” value at Mn-hArgI (pH 7.4 vs pH 8.5) and on Co-hArgI (pH 7.4 vs pH 8.5) were “(1.6) fold” and “(2.7) fold”, respectively.

As to `NCCCC[C@H](N)C(=O)O` [L-Lys], at rat Arginase I, the Ki was 900 µM.

Turning to `NCCC[C@H](N)C(=O)O` [L-Orn, L-Ornithine], the Ki at Mn-hArgI (read-out: Ki L-Orn, pH 7.4) stood at 2400 µM; on Mn-hArgI (read-out: Ki L-Orn, pH 8.5) it was 530 ± 60 µM; at Co-hArgI (read-out: Ki L-Orn, pH 7.4), 76 ± 16 µM; at Co-hArgI (read-out: Ki L-Orn, pH 8.5), 50 ± 7 µM; at Co-hArgI (read-out: Ki L-Orn, pH 8.5, 37 °C), 64 ± 9 µM.

B1: Mn-hArgI: recombinant human Arginase I with the native di-nuclear Mn^2+ cofactor (protein, UniProt P05089 1-322, looked up)
Arginase-1: T1 sequence (P05089 1-322)
modifications: Mn2+ cofactor
With B1, in the series on melanoma cell line A375, the half-inhibitory concentration (IC50) stood at 0.0041 ± 0.0001 µM. The kcat in series [2] (pH 7.4, 37 °C) was 300 ± 12 s⁻¹ and 300 s⁻¹. Besides, the “Fold change KM L-Arg” value in [2] is given as “(1. 4) fold”. Further, in series [2] (pH 7.4, 37 °C, listed as Mn-ArgI), the Km was 2330 µM. For the same molecule, the Michaelis constant (Km) in [2] (pH 8.5) was 1600 µM. Moreover, in series [3], the “apparent pKa of kcat vs pH (one-pKa model)” value was 8.1 ± 0.05; the “apparent pKa of 1/KM vs pH, lower pKa” value is 7.1 ± 0.1 and 7.1; the “apparent pKa of 1/KM vs pH, upper pKa” value was 10.7 ± 0.3 and 10.7; the “ascending limb pKa of kcat/KM vs pH (fit)” value came out at 8.4 ± 0.1. Besides, the “descending limb pKa of kcat/KM vs pH (fit)” value in [3] is given as 11.0 ± 0.1. For the same molecule, in series [3] (over the pH range studied (log slope = 0.5)), the “fold increase of rate (kcat) with pH” value was “more than 30 fold”. Moreover, the log kcat slope in series [3] (pH 6 to pH 8.5) was determined as 0.5. In [4], the “t½ of activity (single exponential loss)” value was found to be 4.8 ± 0.8 h.

B2: Co-hArgI: Co^2+ substituted human Arginase I, recombinant, His6-tagged, expressed in E. coli (protein, UniProt P05089 1-322, looked up)
Arginase-1: T1 sequence (P05089 1-322)
modifications: Co2+ substituted; His6 tag
Regarding B2, the “TM (mid-point temperature for unfolding)” value in [5] came to 74 °C. Also, in the series with melanoma cell line A375, the “fold increase in cytotoxicity vs Mn-hArgI” value is reported as ~ 13 fold and the half-maximal inhibitory concentration (IC50) came to 0.00032 ± 6e-05 µM. In addition, in series [2] (pH 7.4, 37 °C), the kcat is 240 ± 14 s⁻¹ and 240 s⁻¹; the Km is 190 ± 40 µM. Moreover, the “Fold change KM L-Arg” value in [2] is “(1.4) fold”. The Km in [2] (pH 8.5) was found to be 140 ± 10 µM. Besides, in series [3], the “apparent pKa of kcat vs pH (one-pKa model)” value was 5.2 ± 0.1; the “apparent pKa of 1/KM vs pH, lower pKa” value worked out at 7.2 ± 0.1; the “apparent pKa of 1/KM vs pH, upper pKa” value is 9.7 ± 0.1 and 9.7; the “ascending limb pKa of kcat/KM vs pH (fit)” value stood at 7.4 ± 0.1. The “descending limb pKa of kcat/KM vs pH (fit)” value in [3] is 10.0 ± 0.1. The log kcat slope in series [3] (pH 5 - 6) was 0.43. In [3] (pH 6 – 10.5), the log kcat slope was ~ 0.03 and 0.03. Further, the “fold lower IC50 than Mn-hArgI” value in series [6] (Hep3b) was determined as 15 fold. For the same molecule, the “fold lower IC50 value” in series [6] (human hepatocellular carcinoma and melanoma cell lines) is recorded as 12-15 fold. The “t½ of activity (monophasic sigmoidal loss)” value in [7] is 45 ± 2 h.

B3: metallo-β-lactamase from B. cereus: metallo-β-lactamase from B. cereus with Mn^2+ or Co^2+ cofactor (protein, UniProt P04190 31-257, looked up)
Metallo-beta-lactamase type 2: SQKVEKTVIKNETGTISISQLNKNVWVHTELGSFNGEAVPSNGLVLNTSKGLVLVDSSWDDKLTKELIEMVEKKFQKRVTDVIITHAHADRIGGIKTLKERGIKAHSTALTAELAKKNGYEEPLGDLQTVTNLKFGNMKVETFYPGKGHTEDNIVVWLPQYNILVGGCLVKSTSAKDLGNVADAYVNEWSTSIENVLKRYRNINAVVPGHGEVGDKGLLLHTLDLLK
modifications: Mn2+ or Co2+ cofactor
B3: the pKa in series [8] (Co^2+ as the cofactor) is 6.9; in [8] (with Mn^2+), 8.4.

B4: rat Mn-ArgI: rat Arginase I with Mn^2+, literature comparator (protein, UniProt P07824 1-323, looked up)
Arginase-1: MSSKPKPIEIIGAPFSKGQPRGGVEKGPAALRKAGLVEKLKETEYNVRDHGDLAFVDVPNDSPFQIVKNPRSVGKANEQLAAVVAETQKNGTISVVLGGDHSMAIGSISGHARVHPDLCVIWVDAHTDINTPLTTSSGNLHGQPVAFLLKELKGKFPDVPGFSWVTPCISAKDIVYIGLRDVDPGEHYIIKTLGIKYFSMTEVDKLGIGKVMEETFSYLLGRKKRPIHLSFDVDGLDPVFTPATGTPVVGGLSYREGLYITEEIYKTGLLSGLDIMEVNPTLGKTPEEVTRTVNTAVALTLSCFGTKREGNHKPETDYLKPPK
modifications: Mn2+ cofactor
In the case of B4, in [9], the TM was 75 °C.

B5: bovine carboxypeptidase A: bovine carboxypeptidase A with Mn^2+ or Co^2+ as cofactor (protein, UniProt P00730 111-419, looked up)
Carboxypeptidase A1: ARSTNTFNYATYHTLDEIYDFMDLLVAEHPQLVSKLQIGRSYEGRPIYVLKFSTGGSNRPAIWIDLGIHSREWITQATGVWFAKKFTEDYGQDPSFTAILDSMDIFLEIVTNPDGFAFTHSQNRLWRKTRSVTSSSLCVGVDANRNWDAGFGKAGASSSPCSETYHGKYANSEVEVKSIVDFVKDHGNFKAFLSIHSYSQLLLYPYGYTTQSIPDKTELNQVAKSAVEALKSLYGTSYKYGSIITTIYQASGGSIDWSYNQGIKYSFTFELRDTGRYGFLLPASQIIPTAQETWLGVLTIMEHTLNNLY
modifications: Mn2+ or Co2+ cofactor
B5: the “acidic limb kinetic pKa” value in series [8] (Co^2+ substitution) is reported as 5.3; in [8] (Mn^2+ as a cofactor), 6.4.
